An excerpt weighted towards active compounds, which were near 2.3% of everything screened.
G6PDH CS: L. mesenteroides G6PDH inhibition counter-screen | Purified L. mesenteroides G6PDH, diaphorase/resazurin coupled fluorescence, 45 min | inhibition, % at 5 µM | actives 0.12% (n = 200,000) | AID 1020; in the data active = inhibition above about 50%
FLuc inh counter: counter-screen for luciferase assay inhibitors: firefly luciferase inhibition; actives 1.5% (n = 200,000); P08659; ATPLite firefly luciferase biochemical luminescence, 10 min; inhibition, % at 10 µM;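 active = inhibition above about 50% when tested at 10 µM, limit read from the data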
Target sequence (P08659 whole entry, looked up): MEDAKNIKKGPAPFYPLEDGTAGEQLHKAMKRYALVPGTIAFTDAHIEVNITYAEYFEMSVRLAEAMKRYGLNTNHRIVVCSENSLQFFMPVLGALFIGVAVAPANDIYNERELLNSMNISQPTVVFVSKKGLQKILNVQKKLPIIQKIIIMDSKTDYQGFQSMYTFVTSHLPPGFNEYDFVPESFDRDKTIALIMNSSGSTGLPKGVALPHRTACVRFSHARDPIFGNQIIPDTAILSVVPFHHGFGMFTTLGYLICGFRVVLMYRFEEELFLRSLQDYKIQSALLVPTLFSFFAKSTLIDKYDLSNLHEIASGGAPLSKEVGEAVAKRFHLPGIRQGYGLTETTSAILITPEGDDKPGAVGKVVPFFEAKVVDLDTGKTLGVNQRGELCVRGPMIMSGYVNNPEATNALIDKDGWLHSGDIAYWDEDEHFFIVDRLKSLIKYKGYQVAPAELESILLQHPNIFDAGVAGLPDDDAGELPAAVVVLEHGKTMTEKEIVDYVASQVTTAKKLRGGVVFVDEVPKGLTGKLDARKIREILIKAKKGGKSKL
Diaph act CS: diaphorase activation or chemical reduction counter-screen; activation factor at 20 µM; actives 0.005% (n = 190,000); Diaphorase/resazurin coupled assay, resorufin fluorescence, 16 min; hits give high values; 1 = vehicle wells, 0 = NADH-free wells;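 active = diaphorase activity raised at least twofold by the compound at 20 µM; inactive = activation factor below 2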
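Measured by – red resorufin fluorescence at 544/590 nm excitation/emission · Test system – Clostridium kluyveri diaphorase, purified enzyme · Incubation – reaction time 16 min, room temperature · Buffer or medium – 50 mM HEPES pH 7.4 with 4.542 mM MgCl2, 0.005% Tween 20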
FLuc stim CS: firefly luciferase counter-screen for stimulation assays; 200,000 tested, under 10 active; ATPlite luciferase biochemical, luminescence, 10 min; 0 = ATP-free wells, 1 = DMSO control; activation factor at 10 µM; AID 1027;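 active = luciferase activation factor, scaled between plate controls, of at least 2 with compound at 10 µM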
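test system = cell-free luciferase reagent | medium = PBS as buffer for the ATP substrate | dosing = test compounds dosed from 2 mM stocks in 100% DMSO | incubation = 10 min at ambient temperature | detection = luminescence measurement of luciferase light output | benchmarks = low control with PBS replacing ATP, high control enzyme plus ATP without compound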
Diaphorase inh: inhibits diaphorase or chemically oxidizes, flagging diaphorase assay artifacts | inhibition, % at 20 µM | diaphorase resazurin-to-resorufin fluorescence, NADH, 16 min; bacterial (C. kluyveri) enzyme, not human | actives 0.69% (n = 190,000);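 active = primary screen inhibition at 20 µM above a set limit, cut at about 50% in these data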;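 note: plate controls were DMSO with full reaction for no effect and wells lacking NADH for full effect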
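material = Clostridium kluyveri diaphorase enzyme | amount = 0.14 U/mL diaphorase, enzyme working solution | schedule = incubation 16 min, room temperature | detection = fluorescence of resorufin formed from resazurin, Ex 544/Em 590 nm | benchmarks = positive control minus NADH, DMSO neutral control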
Starred values were filed as active, the others as inactive; . = no result given.

SMILES	G6PDH CS	FLuc inh counter	Diaph act CS	FLuc stim CS	Diaphorase inh
CCOC(=O)C1CCN(CCC(=O)Nc2ccc(C)c(C)c2)CC1	3.8	-6.2	1	1.1	3.6
O=[N+]([O-])c1cc(Cl)ccc1-c1nc(-c2ccccc2)no1	-13.6	67.2*	0.8	0.3	18.1
CCOC(=O)c1ccccc1NC(=O)c1ccc2nccnc2c1	2.5	-5.9	0.5	1.1	54.9*
Clc1ccc2oc(-c3ccccn3)nc2c1	3.1	69.2*	1	0.3	-4.9
CCc1nnc(NC(=O)c2ccc(OC)cc2OC)s1	2.5	53.7*	1	0.5	-4.7
O=C(Nc1cccnc1)c1cc(-c2ccc(F)cc2)on1	6.0	53.9*	1	0.5	0.9
O=c1c2c(nc3cc(-c4cccc(F)c4)[nH]n13)CCC2	3.5	46.7	0.9	0.5	6.1
CCOC(=O)c1cnc2c(-c3ccc(Cl)cc3)cnn2c1C	6.2	57.2*	.	0.4	.
CN(C)c1nc(N)nc(Cn2ccnc2)n1	3.3	-1.9	1	1	4.9
CCOc1ccc(NC(=O)Nc2ccccc2SC)cc1	2.5	50.2*	0.9	0.5	9.4
COc1ccc(C(=O)Nc2ccccc2C(=O)N/N=C/c2ccco2)cc1	2.4	96.9*	1	0	-2.8
CCC(=O)Nc1cccc(C(=O)OCC(=O)c2ccccc2Cl)c1	2.8	30.9	0.9	0.7	9.4
CCNc1nc(OC)nc(SCC(=O)Nc2ccccc2)n1	-0.6	-2.6	0.9	1	8.7
O=C(O)COn1c(-c2ccccc2)nc2ccc(Cl)cc21	-0.2	68.5*	0.9	0.3	8.4
Nc1ccc2oc(-c3ccccc3Cl)nc2c1	-6.9	74.6*	0.9	0.3	13.8
COc1cc(CNc2ccc3[nH]c(=O)[nH]c3c2)cc(Cl)c1OCC(=O)NC(C)(C)C	-51.7	-2.6	0.3	1	73.2*
Cc1ccc(-c2nc(N/N=C/c3cccnc3)c3ccccc3n2)cc1	1.5	97.4*	0.9	0	8.7
Cc1nnc(Sc2cc(NCCO)c([N+](=O)[O-])c3nonc23)s1	11.8	-5.4	0.6	1.1	39.7
CCOC(=O)c1cnc2c(-c3ccc(F)cc3)cnn2c1C(F)(F)F	16.5	-3.0	0.9	1	13.2
CN(C)S(=O)(=O)c1cccc(-c2cn3cc(Cl)ccc3n2)c1	5.4	6.7	0.9	0.9	8.8
COc1ccccc1N1CCN(C(=O)CN2C(=O)c3cccc4cccc(c34)C2=O)CC1	-2.6	-0.5	0.7	1	26.9
COc1ccc(-c2nsc3c(N4CCCCC4C)ncnc23)cc1 (configuration not stated)	11.9	90.8*	0.9	0.1	14.2
CC(C)C(=O)Nc1ccc2nn(-c3ccccc3)nc2c1	8.2	69.0*	0.9	0.3	9.5
Cc1ccc(-n2ncc3c(SCC(=O)Nc4cc(C)on4)ncnc32)c(C)c1	0.4	-5.7	0.9	1.1	9.4
CN(C(=O)c1ccccc1C(=O)OCC(=O)NC(=O)NC(C)(C)C)C1CCCCC1	19.2	-0.1	0.9	1	9.8
SMILES	G6PDH CS	FLuc inh counter	Diaph act CS	FLuc stim CS	Diaphorase inh
Cc1c(Cl)cccc1-n1c(SCC(=O)NCc2ccccc2Cl)nnc1-c1ccncc1	8.6	-4.0	1	1	3.1
Cc1ccc(/C=N/c2sc3c(c2C#N)CCC3)s1	-35.8	71.5*	0.9	0.3	11.8
Cc1ccc(CSc2ccc(-c3ccco3)nn2)cc1	-8.2	55.0*	0.8	0.4	16.9
CN(C)c1ccc(N=Nc2ccccc2C(=O)OCC(=O)NCC2CCCCC2)cc1	-4.9	48.0	0.8	0.5	19.2
CC(C)(C)c1ccc(-c2cc(C(=O)NNC(=O)Nc3ccccc3)c3ccccc3n2)cc1	-2.4	77.3*	0.9	0.2	12.4
CCOC(=O)c1sc(NC(=O)c2cc3ccccc3o2)nc1C	2.8	51.9*	1	0.5	1.8
O=C(Nc1ccc2c(c1)OCCO2)c1ccc(Br)s1	-13.9	86.3*	0.8	0.1	16.2
Clc1ccc(-c2cn3cc(Br)ccc3n2)cc1Cl	-27.5	53.4*	1.1	0.5	-5.3
O=C(NCCCN1CCOCC1)C(=O)N/N=C/c1c2ccccc2cc2ccccc12	6.4	-8.1	0.9	1.1	7.7
COc1ccc(/C=N\n2nnc3ccccc32)cc1	-2.3	68.8*	1	0.3	4.0
N#Cc1c(/N=C/c2ccco2)sc2c1CCC2	8.9	50.4*	0.9	0.5	13.9
COc1ccccc1-c1nc(-c2ccccn2)no1	-3.5	87.8*	0.9	0.1	5.9
Cn1cccc1C(=O)C(=O)Nc1ccccc1C(F)(F)F	11.2	18.5	1	0.8	4.8
O/N=C\c1ccccc1Oc1ccc(F)cc1	6.3	-8.5	0.9	1.1	14.4
O=C(NC(=S)Nc1ccccn1)c1cncc(Br)c1	-11.0	64.5*	0.8	0.4	22.6
Cc1nc2ccccn2c1C(=O)Nc1ccc2c(c1)OCCO2	9.5	53.8*	0.9	0.5	11.2
CO/N=C/C1CCN(c2ncc(C(F)(F)F)cc2Cl)C1=O (configuration not stated)	9.9	-1.7	1.1	1	-11.1
Cc1ccc(C=Nc2ccccc2C#N)s1	0.9	75.7*	0.9	0.2	9.5
O=C1C2=C(c3ccccc31)[N+](=O)C1CCCCC1N2[O-] (configuration not stated)	25.8	-8.8	0.2	1.1	76.2*
N/C(=N\OC(=O)c1ccc(Br)cc1)c1ccncc1	5.2	67.6*	1	0.3	0.0
CCC(CC)C(=O)c1c[nH]c(C(=O)NCc2ccccn2)c1	5.2	-7.9	1	1.1	2.4
Cc1cc(C(=O)CSc2cccc[n+]2[O-])c(C)n1-c1ccccc1	6.1	80.3*	0.9	0.2	9.4
COc1cc(/C=N/Nc2nc3ccccc3[nH]2)ccc1O	-15.9	54.6*	0.9	0.5	11.8
Cc1nn(C)c(C(=O)NCc2ccc(Cl)cc2)c1Cl	9.6	-8.7	0.9	1.1	8.9
CSc1ccccc1-c1nnc(-c2ccc(C)cc2)o1	2.1	71.4*	0.9	0.3	13.9
SMILES	G6PDH CS	FLuc inh counter	Diaph act CS	FLuc stim CS	Diaphorase inh
CC(=O)Nc1ccc(NC(=O)c2c(C)nc3ccccn23)cc1	0.0	-2.7	0.9	1	9.1
Cc1cc(N=NC(=O)c2ccccc2O)c2ccccc2c1O	14.1	48.7	0.9	0.5	14.9
O=C(Nc1nc(-c2ccccn2)cs1)c1cc2ccccc2o1	19.9	27.1	0.9	0.7	7.4
COc1ccc(/C(N)=N/OC(=O)c2cccc([N+](=O)[O-])c2)cc1OC	6.1	-8.8	0.8	1.1	16.5
COc1ccc(OC)c(N/C(C)=C/C(=O)c2ccccc2)c1	7.9	76.4*	0.8	0.2	17.7
Cc1ccc(C(=O)Nc2nccs2)cc1	8.1	83.1*	0.9	0.2	10.0

Source: PubChem BioAssay (Sanford-Burnham Center for Chemical Genomics)
